Assays:
Type in all cases: functional
[1] = tested on: Rattus norvegicus; assay: Inhibition of spontaneous locomotor activity was performed in photocell cages at 30-45 minutes after subcutaneous administration
Procedure, shortened: (§1)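 Rats in photocell cages. Motility counted 30-45 min after sc test drug or saline. Injection volume 5 mL/kg.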

[2] = tested on: Rattus norvegicus; assay: Contralateral circling behavior in 6-OH-DA-lesioned rats was recorded after subcutaneous administration
[3] = tested on: Rattus norvegicus; assay: Antagonism of apomorphine induced stereotype in rats was recorded at 30 minutes after subcutaneous administration of apomorphine; conditions: sc, 0.5 h
Procedure, shortened: (§2)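 Rats housed in wire mesh cages from the day before. Test drug or saline given sc 30 min before apomorphine (8.2 µmol = 2.5 mg/kg, sc). Oral stereotypy (licking, biting) scored every 15 min for 90 min. ED50 taken from the 30-min post-apomorphine observation, when control activity peaked.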

[4] = tested on: Rattus norvegicus; assay: Antagonism of apomorphine induced stereotype in rats was recorded after subcutaneous administration of apomorphine; conditions: sc; procedure, shortened: as §2
[5] = tested on: Rattus norvegicus; assay: Reversal of reserpine plus alpha-Methyl-p-tyrosine-induced hypoactivity in rats was recorded at 1 hr after subcutaneous administration; conditions: sc
Procedure, shortened: (§3)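 Rats pretreated with reserpine (8.2 µmol/kg = 5 mg/kg sc) 16-20 h before, and α-methyl-p-tyrosine methyl ester (813 µmol/kg = 200 mg/kg ip) 2 h before, test drug or saline. Motility measured under artificial light for 1 h from injection. Counts scored 0 (0-49), 1 (50-149) or 2 (>150). ED50 by log-probit as dose giving half-maximal score.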

[6] = species on record: Rattus norvegicus; assay: Inhibition of spontaneous locomotor activity was performed in photocell cages. Motility was measured at 5 minutes
Procedure, shortened: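 Rats in photocell cages. Motility counted 5 min after sc injection of test drug. Injection volume 5 mL/kg.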

[7] = tested on: Rattus norvegicus; assay: Inhibition of spontaneous locomotor activity was performed in photocell cages. Motility was measured at […] after subcutaneous administration; conditions: sc; procedure, shortened: as §1
[8] = tested on: Rattus norvegicus; assay: Reversal of reserpine plus alpha-Methyl-p-tyrosine-induced hypoactivity in rats was recorded at 1 h after administration; procedure, shortened: as §3
[9] = tested on: Rattus norvegicus; assay: Ispilateral circling behavior in 6-OH-DA-lesioned rats was recorded after subcutaneous administration; conditions: sc
[10] = species on record: Rattus norvegicus; assay: Reversal of reserpine plus alpha-Methyl-p-tyrosine-induced hypoactivity in rats was recorded.; procedure, shortened: as §3
[11] = tested on: Rattus norvegicus; assay: Antagonism of apomorphine induced stereotype in rats was recorded at 30 minutes after subcutaneous administration apomorphine; conditions: sc, 0.5 h; procedure, shortened: as §2
[12] = tested on: Rattus norvegicus; assay: Inhibition of spontaneous locomotor activity was performed in photocell cages. Motility was measured at […] after subcutaneous administration; value ranges from 4.2-11; conditions: sc; procedure, shortened: as §1
[13] = tested on: Rattus norvegicus; assay: Reversal of reserpine plus alpha-Methyl-p-tyrosine-induced hypoactivity in rats was recorded after subcutaneous administration; conditions: sc; procedure, shortened: as §3
[14] = tested on: Rattus norvegicus; assay: Antagonism of apomorphine induced stereotype was recorded at 30 minutes after apomorphine subcutaneous administration; conditions: sc, 0.5 h; procedure, shortened: as §2
[15] = Rattus norvegicus, sc, read-out: ED50

Structure (SMILES): Oc1cccc(C2CCCN3CCCCC23)c1 (single isomer, unassigned; 20e)
- ED50 [1, 15]: 63 µmol/kg
- ED50 [2, 15]: > 87 µmol/kg

Structure (SMILES): Oc1cccc(C2CCC3CCCN3C2)c1 (single isomer, unassigned)
- ED50 ([1]; sc): > 67 µmol/kg

Structure (SMILES): Oc1cccc(C2CCCN3CCCC23)c1 (single isomer, unassigned; (-))
- ED50 [1]: 40 µM/kg
- ED50 [3]: 100 µmol/kg
- ED50 [2]: >79 µM/kg

Structure (SMILES): Oc1cccc(C2CCCN3CCCC23)c1 (stereo in doubt; 19e)
- ED50 ([1]; sc): 7.5 µmol/kg
- ED50 [2]: 13 µM/kg
- ED50 [4]: > 134 µmol/kg

Structure (SMILES): Oc1cccc(C2CCC3CCCN3C2)c1 (stereo not drawn)
- ED50 [1, 15]: > 67 µmol/kg
- ED50 [2, 15]: > 67 µmol/kg

Structure (SMILES): Oc1cccc(C2CCC3CCCCN3C2)c1 (stereo not drawn) [listing 1 of 2 here]
- ED50 ([1]; sc): > 62 µmol/kg
- ED50 [2, 15]: > 64 µmol/kg

Structure (SMILES): CN1CCc2cccc3c2[C@H]1Cc1ccc(O)c(O)c1-3 [APOMORPHINE]
- ED50 [5]: 0.27 µmol/kg
- ED50 [2, 15]: 0.058 µmol/kg
- ED50 [6]: 0.092 µmol/kg
- ED50 [7]: 0.64 µmol/kg

Structure (SMILES): CCCN1CCC[C@H](c2cccc(O)c2)C1
- ED50 [3]: 63 µmol/kg
- ED50 [2, 15]: 1.9 µmol/kg
- ED50 [8]: 40 µmol/kg

Structure (SMILES): Oc1cccc(C2CCC3CCCCN3C2)c1 (stereo not drawn) [listing 2 of 2 here]
- ED50 [1, 15]: > 64 µmol/kg
- ED50 [9]: 9.3 µmol/kg
- ED50 [10]: > 62 µmol/kg

Structure (SMILES): CCCN1CCC[C@@H](c2cccc(O)c2)C1 [PRECLAMOL]
- ED50 [11]: 33 µmol/kg
- ED50 [2, 15]: 0.77 µmol/kg
- ED50 [6]: 1.9 µmol/kg
- ED50 [12]: 11 µmol/kg
- ED50 [8]: > 67 µmol/kg

Structure (SMILES): Oc1cccc(C2CCCN3CCCC23)c1 (single isomer, unassigned; (+))
- ED50 [11]: > 157 µmol/kg
- ED50 [1]: 3.9 µM/kg
- ED50 [13]: 150 µmol/kg
- ED50 [2]: 7.1 µM/kg

Structure (SMILES): Oc1cccc(C2=CCCN3CCCCC23)c1 (stereo not drawn)
- ED50 [14]: 34 µmol/kg
- ED50 [5]: > 87 µmol/kg
- ED50 [1, 15]: 8.5 µmol/kg
- ED50 [2, 15]: > 87 µmol/kg

Structure (SMILES): Oc1cccc(C2CCCN3CCCCC23)c1 (single isomer, unassigned; 20a)
- ED50 [1]: >64 µM/kg
- ED50 [2]: >64 µM/kg

Structure (SMILES): Oc1cccc(C2CCCN3CCCC23)c1 (stereo in doubt; 19a)
- ED50 [1]: >67 µM/kg
- ED50 [2]: >67 µM/kg

Structure (SMILES): CCCN1CCCC(c2cccc(O)c2)C1 (stereo not drawn)
- ED50 [1, 15]: 3.4 µmol/kg
- ED50 [3]: > 67 µmol/kg
- ED50 [2, 15]: 1.7 µmol/kg
